Assay [1] is filed under the species Homo sapiens. Nature of the assay: Covalent modification of GAB-buffer assembled microtubule (unknown origin) assessed as effect on nucleotide binding affinity at E-site by measuring ratio of GTP concentration to tubulin concentration incubated for 30 mins in presence or absence of 1 mM GTP and measured after 20 mins by HPLC analysis (reference value: 1). The method, boiled down:
(§1)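 Calf-brain tubulin equilibrated in PEDTA (10 mM NaPi, 1 mM EDTA, pH 7.0), with 10% molar excess ligand or DMSO, then supplemented with 3.4 M glycerol, 1 mM EGTA, MgCl2 to 6 mM, and no nucleotide or 1 mM GTP. Assembled 30 min at 37 °C, spun 20 min at 37 °C, pellets washed in warm GAB without GTP. Tubulin measured, nucleotides extracted and quantified by HPLC.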

Assay [2] is filed under the species Homo sapiens. The assay is described as follows: Covalent modification of GAB-buffer assembled microtubule (unknown origin) assessed as effect on nucleotide binding affinity at E-site by measuring ratio of GDP concentration to microtubule concentration incubated for 30 mins in presence or absence of 1 mM GTP and measured after 20 mins by HPLC analysis (reference value: 1). The method, boiled down: as §1

The species named for assay [3] is Bos taurus. The assay is described as follows: Induction of oligomerization of compound-ligated activated form of calf brain tubulin assessed as formation of double rings by measuring sedimentation coefficient at 55 uM incubated for 30 mins in presence of GDP and 3.31 mM Mg2+ by analytical ultracentrifugation. A digest of the protocol:
(§2)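 Calf-brain tubulin 50 μM in PEDTA with 55 μM zampanolide or DMSO, 1 mM GDP, 7 mM total (3.31 mM free) Mg2+, plus DTT; incubated 25 °C, 30 min, sedimentation velocity at 40 000 rpm; c(S) by least-squares boundary modelling corrected to water/20 °C; assembled polymer checked by uranyl acetate negative-stain EM.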

For assay [4], the species on record is Bos taurus. The assay is described as follows: Covalent modification of compound-ligated activated form of calf brain dimeric tubulin assessed as effect on nucleotide binding affinity at E-site by measuring ratio of GTP concentration to tubulin concentration incubated for 1.5 hrs in presence or absence of 10 uM GTP followed by passage through sephadex G25 column by HPLC analysis (reference value: 1.94 +/- 0.03). A digest of the protocol:
(§3)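 40 μM calf-brain tubulin in PEDTA buffer (10 mM NaPi, 1 mM EDTA, pH 7.0) incubated 1.5 h at 25 °C with 10% excess ligand or DMSO. Unbound nucleotide removed on Sephadex G-25 in PEDTA plus 10 μM GTP and […] at 4 °C. Aliquot diluted 20-fold in 10 mM NaPi, 1% SDS, pH 7.0; tubulin and nucleotide quantified, nucleotides by HPLC after extraction.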

The species named for assay [5] is Bos taurus. The assay is described as follows: Covalent modification of compound-ligated activated form of calf brain dimeric tubulin assessed as effect on nucleotide binding affinity at E-site by measuring ratio of GDP nucleotide concentration to tubulin concentration incubated for 1.5 hrs in presence or absence of 10 uM GTP followed by passage through sephadex G25 column by HPLC analysis (reference value: 0.06 +/- 0.03). A digest of the protocol: as §3

The species entered for assay [6] is Homo sapiens. The assay is described as follows: Induction of oligomerization of compound modified microtubule (unknown origin) assessed as peloruside binding constant at 25 degreeC incubated for 30 mins followed by GTP addition and measured after 30 mins by HPLC analysis. Particulars: time 1.0 hrs. A digest of the protocol: (§4)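 Stabilized cross-linked microtubules (0.6 μM) preincubated 30 min, 25 °C with 10% excess zampanolide or DMSO in GAB (3.4 M glycerol, 10 mM NaPi, 1 mM EDTA, 6 mM MgCl2, 0.1 mM GTP, pH 6.7); peloruside 0.1–10 μM added, further 30 min at 25 °C; spun 20 min at 50 000 rpm; supernatant/pellet ligand by reverse-phase HPLC at 205/230 nm; Kb fitted, three independent measurements.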

For assay [7], the species on record is Bos taurus. The assay is described as follows: Induction of oligomerization of compound-ligated activated form of calf brain tubulin assessed as formation of tetramers by measuring sedimentation coefficient at 55 uM incubated for 30 mins in presence of GDP and 3.31 mM Mg2+ by analytical ultracentrifugation. The method, boiled down:
as §2

For assay [8], the species on record is Bos taurus. The assay is described as follows: Induction of oligomerization of compound-ligated activated form of calf brain tubulin assessed as formation of dimers by measuring sedimentation coefficient at 55 uM incubated for 30 mins in presence of GDP and 3.31 mM Mg2+ by […]. A digest of the protocol:
as §2

The species entered for assay [9] is Bos taurus. The assay is described as follows: Induction of oligomerization of compound-ligated activated form of calf brain tubulin assessed as formation of microtubule by measuring sedimentation coefficient at 55 uM incubated for 30 mins in presence of GDP and 3.31 mM Mg2+ by electron micrography analysis. A digest of the protocol:
as §2

For assay [10], the species on record is Bos taurus. The assay is described as follows: Induction of oligomerization of compound-ligated activated form of calf brain tubulin assessed as oligomer formation by measuring sedimentation coefficient at 55 uM incubated for 30 mins in presence of GTP/GDP and 0.14 mM Mg2+ by analytical ultracentrifugation.
Assay [11] is filed under the species Bos taurus. The assay is described as follows: Induction of oligomerization of compound-ligated activated form of calf brain tubulin at 55 uM incubated for 30 mins in presence of 0.1 mM GDP and 0.039 mM Mg2+ by analytical ultracentrifugation. A digest of the protocol: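 Sedimentation velocity of 50 μM tubulin with 55 μM zampanolide or DMSO in PEDTA, 0.1 mM GDP, 1 mM total Mg2+ (0.039 mM free); 25 °C for 30 min, 40 000 rpm; c(S) fitted, corrected to water/20 °C.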

Assay [12] is filed under the species Bos taurus. Nature of the assay: Induction of oligomerization of compound-ligated activated form of calf brain tubulin at 55 uM incubated for 30 mins in presence of 0.1 mM GTP and 0.028 mM Mg2+ by analytical ultracentrifugation. A digest of the protocol:
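Sedimentation velocity of 50 μM tubulin with 55 μM zampanolide or DMSO in PEDTA, 0.1 mM GTP, 1 mM total Mg2+ (0.028 mM free); 25 °C for 30 min, 40 000 rpm; c(S) fitted, corrected to water/20 °C.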

For assay [13], the species on record is Bos taurus. Nature of the assay: Induction of oligomerization of compound-ligated activated form of calf brain tubulin assessed as formation of microtubule at 55 uM incubated for 30 mins in presence of GTP and 3 mM Mg2+ by electron micrography analysis. The method, boiled down: (§5)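 Tubulin 50 μM in PEDTA with 55 μM zampanolide or DMSO and 0.1 mM GTP; Mg2+ 1.5 mM total (0.14 mM free) or 3 mM total (0.77 mM free), free Mg2+ corrected for phosphate, nucleotide, EDTA binding; 25 °C, 30 min, then 40 000 rpm ultracentrifugation; c(S) distributions; negative-stain EM of samples.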

The species named for assay [14] is Bos taurus. The assay is described as follows: Induction of oligomerization of compound-ligated activated form of calf brain tubulin assessed as tubulin-tubulin interaction causing aggregation formation at 55 uM incubated for 30 mins in presence of GTP and 1.5 mM Mg2+ by analytical ultracentrifugation. The method, boiled down:
as §5

The species entered for assay [15] is Homo sapiens. The assay is described as follows: Binding affinity to stabilized microtubule (unknown origin) at 25 degreeC incubated for 30 mins followed by GTP addition and measured after 30 mins by HPLC analysis. The following applies: time 1.0 hrs. A digest of the protocol: as §4
The species entered for assay [16] is Bos taurus. Nature of the assay: Binding affinity to zampanolide-modified calf brain tubulin.
The species named for assay [17] is Bos taurus. Nature of the assay: Binding affinity to calf brain tubulin assessed as compound-protein complex stoichiometry ratio of 1:1 in absence of Mg2+ by spectrofluorometry analysis.
For assay [18], the species on record is Bos taurus. Nature of the assay: Binding affinity to zampanolide-modified calf brain tubulin assessed as compound-protein complex stoichiometry ratio of 1:1 in absence of Mg2+ by spectrofluorometry assay.
Assay [19] is filed under the species Bos taurus. The assay is described as follows: Induction of oligomerization calf brain tubulin assessed as formation of microtubule at 100 uM incubated for 30 mins in presence of GTP and 3 mM Mg2+ by electron micrography analysis.

Data on seven molecules can be found in ChEMBL document CHEMBL4715812, “Zampanolide Binding to Tubulin Indicates Cross-Talk of Taxane Site with Colchicine and Nucleotide Sites” (J Nat Prod, 2018).

Activity calls are given as the source filed them. The rule behind the calls is not given here. A value given as a limit tells only on which side of the number the result lay.

`CC(=O)O[C@@]12CO[C@@H]1C[C@H](O)[C@@]1(C)C(=O)[C@H](O)C3=C(C)[C@@H](OC(=O)[C@H](O)[C@@H](NC(=O)OC(C)(C)C)c4ccccc4)C[C@@](O)([C@@H](OC(=O)c4ccccc4)[C@H]21)C3(C)C`: the figures for the Ratio in the assay filed under Homo sapiens [1] and in the assay filed under Homo sapiens [2] were 1.02 and 1.03, respectively.

As for `C=C1C[C@@H]2C/C=C/C(=O)C/C(C)=C\C=C\C(=O)O[C@H]([C@H](O)NC(=O)/C=C\C=C\C)C/C(C)=C/[C@H](C1)O2`, the S20,w in the assay listed under Bos taurus [3] was 36 Svedberg; in the assay filed under Bos taurus [7], 8 Svedberg; in the assay filed under Bos taurus [8], 6 Svedberg; in the assay filed under Bos taurus [9], above 50 Svedberg; in the assay filed under Bos taurus [10], 9 Svedberg; in the assay listed under Bos taurus [13], above 50 Svedberg. Moreover, the Ratio is 0.91 in the assay listed under Bos taurus [4], 0.04 in the assay filed under Bos taurus [5], 0.92 in the assay listed under Homo sapiens [1] and 0.84 in the assay filed under Homo sapiens [2]. In addition, in the assay listed under Homo sapiens [6], the Kb was 3.1 10^6/M. In addition, the outcome in the assay listed under Bos taurus [11], in the assay listed under Bos taurus [12] and in the assay listed under Bos taurus [14] was inactive.

In the case of `CC[C@H](/C=C(/C)[C@@H]1C[C@@H](OC)C[C@H](O)C(C)(C)[C@@]2(O)O[C@@H](C[C@@H](OC)[C@H](O)C(=O)O1)C[C@@H](OC)[C@H]2O)CO`, the Kb in the assay listed under Homo sapiens [15] is 4 10^6/M.

Take `COc1ccc(-c2ccc(OC)c(=O)cc2)c(OC)c1OC`: the Kb in the assay filed under Bos taurus [16] was 4.5 10^6/M. Moreover, the outcome in the assay filed under Bos taurus [17] and in the assay filed under Bos taurus [18] was Active.

For `CC1=C[C@H]2[C@@H](O)[C@H](C)[C@@H](O)[C@@H]2[C@H]2[C@@H]3C4=C5O[C@@](C)(CC[C@H](OC4=O)[C@@H]5C)[C@@H]3C[C@@H]12`, the Ratio was 1.83 in the assay filed under Bos taurus [4], 0.02 in the assay listed under Bos taurus [5], 1.03 in the assay filed under Homo sapiens [1] and 0.97 in the assay filed under Homo sapiens [2].

As to `C=C1C[C@H]2C/C=C/C(=O)C/C(C)=C\C=C\C(=O)O[C@@H](C=O)C/C(C)=C/[C@@H](C1)O2`, the Ratio in the assay filed under Bos taurus [4] was 1.33; in the assay filed under Bos taurus [5] it was 0.03; in the assay filed under Homo sapiens [1] it was 0.95; in the assay filed under Homo sapiens [2] it was 0.84.

For the molecule `C/C(=C\c1csc(C)n1)[C@@H]1C[C@@H]2O[C@]2(C)CCC[C@H](C)[C@H](O)[C@@H](C)C(=O)C(C)(C)[C@@H](O)CC(=O)O1`, the outcome in the assay filed under Bos taurus [19] was Active.
